One block for each molecule: values may come before it.
Experiments:
[1] = Drug metabolism in CD-1 mouse active microsomes assessed as CYP450-mediated oxidative phase 1 metabolite formation measured within 30 mins by LC-MS/MS analysis; type: ADME; details: 0.5 h
[2] = Drug metabolism in CD-1 mouse active microsomes assessed as metabolite formation at rate of biphasic kinetics by LC-MS/MS analysis; type: ADME, Microsome
[3] = Drug metabolism in CD-1 mouse active microsomes assessed as CYP450-mediated oxidative phase 1 metabolite formation by LC-MS/MS analysis
[4] = Metabolic stability in CD-1 mouse inactive microsomes incubated for 1 hr by LC-MS/MS analysis; type: ADME, Microsome
[5] = molecular target: DNA topoisomerase 2-alpha (Homo sapiens, UniProt P11388); experiment: Inhibition of human topoisomerase 2alpha mediated decatenation at 30 uM using kDNA as susbtrate preincubated for 20 mins followed by substrate and ATP addition and measured after 1 hr by ethidium bromide staining based gel electrophoresis method relative to control
Procedure, shortened: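 Human TOP2A (3 U) preincubated 20 min at 37 °C with compound at 30 μM in 1.2% DMSO. Reaction started with 2 mM ATP and 35 ng kDNA and run 1 h at 37 °C. Products resolved on 0.8% agarose in TBE with 0.2 μg/mL ethidium bromide; decatenated bands compared with vehicle.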

[6] = Drug metabolism in CD-1 mouse active microsomes assessed as metabolite formation at rate of first-order kinetics by LC-MS/MS analysis; type: ADME, Microsome
[7] = compound: COc1cc(NC(C)=O)c(O)c2nccc(-c3ccccc3NC(=O)c3ccccc3)c12; experiment: (§1) Competitive inhibition of human topoisomerase 2alpha ATPase activity assessed as Km for ATP hydrolysis with DNA relaxation at 10 uM using supercoiled plasmid DNA as susbtrate after 1 hr by malachite green assay/Michelis-Menten kinetics analysis (reference value: 317.8 to 350.1 microM)
[8] = compound: Cn1ccc2c(c1=O)C(=O)c1nccc3c1c-2nc1ccccc13; experiment: as §1
[9] = compound: Cn1ccc2c(c1=O)C(=O)c1nccc3c1c-2nc1ccccc13; experiment: Competitive inhibition of human topoisomerase 2alpha ATPase activity assessed as Vmax for ATP hydrolysis with DNA relaxation at 20 uM using supercoiled plasmid DNA as susbtrate after 1 hr by malachite green assay/Michelis-Menten kinetics analysis (reference value: 0.652 to 0.6529 pmol/s)
[10] = compound: COc1cc(NC(C)=O)c(O)c2nccc(-c3ccccc3NC(=O)c3ccccc3)c12; experiment: (§2) Competitive inhibition of human topoisomerase 2alpha ATPase activity assessed as Vmax for ATP hydrolysis with DNA relaxation at 10 uM using supercoiled plasmid DNA as susbtrate after 1 hr by malachite green assay/Michelis-Menten kinetics analysis (reference value: 0.652 to 0.6529 pmol/s)
[11] = compound: Cn1ccc2c(c1=O)C(=O)c1nccc3c1c-2nc1ccccc13; experiment: as §2
[12] = compound: Cn1ccc2c(c1=O)C(=O)c1nccc3c1c-2nc1ccccc13; experiment: Competitive inhibition of human topoisomerase 2alpha ATPase activity assessed as Km for ATP hydrolysis with DNA relaxation at 20 uM using supercoiled plasmid DNA as susbtrate after 1 hr by malachite green assay/Michelis-Menten kinetics analysis (reference value: 317.8 to 350.1 microM)
[13] = compound: COc1cc(NC(C)=O)c(O)c2nccc(-c3ccccc3NC(=O)c3ccccc3)c12; experiment: Competitive inhibition of human topoisomerase 2alpha ATPase activity assessed as Vmax for ATP hydrolysis with DNA relaxation at 5 uM using supercoiled plasmid DNA as susbtrate after 1 hr by malachite green assay/Michelis-Menten kinetics analysis (reference value: 0.652 to 0.6529 pmol/s)
[14] = compound: COc1cc(NC(C)=O)c(O)c2nccc(-c3ccccc3NC(=O)c3ccccc3)c12; experiment: Competitive inhibition of human topoisomerase 2alpha ATPase activity assessed as Km for ATP hydrolysis with DNA relaxation at 5 uM using supercoiled plasmid DNA as susbtrate after 1 hr by malachite green assay/Michelis-Menten kinetics analysis (reference value: 317.8 to 350.1 microM)

Drug metabolism [1]: Metabolite_Detected | Drug metabolism [2]: Metabolite_Detected | Drug metabolism [3]: Metabolite_Notdetected | Stability [4]: Stable | inhibition [5]: 92% | Drug metabolism [6]: Metabolite_Notdetected
Molecule: CC(=O)Nc1ccc2c(-c3ccsc3)ccnc2c1O

B1: DNA topoisomerase 2-alpha (Homo sapiens), P11388 (protein)
chain: MEVSPLQPVNENMQVNKIKKNEDAKKRLSVERIYQKKTQLEHILLRPDTYIGSVELVTQQMWVYDEDVGINYREVTFVPGLYKIFDEILVNAADNKQRDPKMSCIRVTIDPENNLISIWNNGKGIPVVEHKVEKMYVPALIFGQLLTSSNYDDDEKKVTGGRNGYGAKLCNIFSTKFTVETASREYKKMFKQTWMDNMGRAGEMELKPFNGEDYTCITFQPDLSKFKMQSLDKDIVALMVRRAYDIAGSTKDVKVFLNGNKLPVKGFRSYVDMYLKDKLDETGNSLKVIHEQVNHRWEVCLTMSEKGFQQISFVNSIATSKGGRHVDYVADQIVTKLVDVVKKKNKGGVAVKAHQVKNHMWIFVNALIENPTFDSQTKENMTLQPKSFGSTCQLSEKFIKAAIGCGIVESILNWVKFKAQVQLNKKCSAVKHNRIKGIPKLDDANDAGGRNSTECTLILTEGDSAKTLAVSGLGVVGRDKYGVFPLRGKILNVREASHKQIMENAEINNIIKIVGLQYKKNYEDEDSLKTLRYGKIMIMTDQDQDGSHIKGLLINFIHHNWPSLLRHRFLEEFITPIVKVSKNKQEMAFYSLPEFEEWKSSTPNHKKWKVKYYKGLGTSTSKEAKEYFADMKRHRIQFKYSGPEDDAAISLAFSKKQIDDRKEWLTNFMEDRRQRKLLGLPEDYLYGQTTTYLTYNDFINKELILFSNSDNERSIPSMVDGLKPGQRKVLFTCFKRNDKREVKVAQLAGSVAEMSSYHHGEMSLMMTIINLAQNFVGSNNLNLLQPIGQFGTRLHGGKDSASPRYIFTMLSSLARLLFPPKDDHTLKFLYDDNQRVEPEWYIPIIPMVLINGAEGIGTGWSCKIPNFDVREIVNNIRRLMDGEEPLPMLPSYKNFKGTIEELAPNQYVISGEVAILNSTTIEISELPVRTWTQTYKEQVLEPMLNGTEKTPPLITDYREYHTDTTVKFVVKMTEEKLAEAERVGLHKVFKLQTSLTCNSMVLFDHVGCLKKYDTVLDILRDFFELRLKYYGLRKEWLLGMLGAESAKLNNQARFILEKIDGKIIIENKPKKELIKVLIQRGYDSDPVKAWKEAQQKVPDEEENEESDNEKETEKSDSVTDSGPTFNYLLDMPLWYLTKEKKDELCRLRNEKEQELDTLKRKSPSDLWKEDLATFIEELEAVEAKEKQDEQVGLPGKGGKAKGKKTQMAEVLPSPRGQRVIPRITIEMKAEAEKKNKKKIKNENTEGSPQEDGVELEGLKQRLEKKQKREPGTKTKKQTTLAFKPIKKGKKRNPWSDSESDRSSDESNFDVPPRETEPRRAATKTKFTMDLDSDEDFSDFDEKTDDEDFVPSDASPPKTKTSPKLSNKELKPQKSVVSDLEADDVKGSVPLSSSPPATHFPDETEITNPVPKKNVTVKKTAAKSQSSTSTTGAKKRAAPKGTKRDPALNSGVSQKPDPAKTKNRRKRKPSTSDDSDSNFEKIVSKAVTSKKSKGESDDFHMDFDSAVAPRAKSVRAKKPIKYLEESDEDDLF
Km [7]: 387 µM | Km [8]: 518 µM | Vmax [9]: 0.65 pmol/s | Vmax [10]: 0.646 pmol/s | Vmax [11]: 0.657 pmol/s | Km [12]: 651 µM | Vmax [13]: 0.65 pmol/s | Km [14]: 380 µM

From ChEMBL document CHEMBL4321838, “Drug Design Targeting T-Cell Factor-Driven Epithelial-Mesenchymal Transition as a Therapeutic Strategy for Colorectal Cancer” (J Med Chem, 2019)
